In ChEMBL document CHEMBL4673298, “Exploration of Structure-Activity Relationship of Aromatic Aldehydes Bearing Pyridinylmethoxy-Methyl Esters as Novel Antisickling Agents” (J Med Chem, 2020):
The source made the active and inactive calls. No cut-off for these calls is given here.

Assays:
Homo sapiens [1] = species on record: Homo sapiens; assay: Binding affinity to Hemoglobin in normal human whole blood assessed as increase in Hb affinity for oxygen at 2 mM incubated for 1 to 24 hrs by oxygen equilibrium curve study; type: tissue-based; conditions: time 1-24 hrs
Method in brief: (§1)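 Normal human whole blood, hematocrit 30%, incubated with or without compound in DMSO (0.5, 1.0 or 2.0 mM; 2 mM for the time course) at 37 °C. The blood is tonometered about 7 min at 37 °C against gas with 0.804, 2.935 and 5.528% O2 (6, 20, 40 mmHg). sO2 and pO2 are read on a blood gas analyzer. ΔP50% is taken relative to no compound. Time course sampled at 1, 2, 4, 8, 12, 24 h.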

Red blood cell [2] = assay: Binding affinity to Hemoglobin in sickle cell RBCs from blood isolated from patient with homozygous SS assessed as increase in hemoglobin modification under hypoxic conditions incubated for 2 hrs […]; type: tissue-based; conditions: Homo sapiens
Method in brief: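 SS blood, hematocrit 20%, incubated under air with compound (0.5, 1, 2 mM) at 37 °C for 1 h, then hypoxic (2.5% O2/97.5% N2) at 37 °C for 2 h. Cells are washed and hemolyzed. Lysate is run on weak cation-exchange HPLC to quantify Hb adduct (modified Hb). Three biological replicates, mean ± SD.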

Red blood cell [3] = assay: Binding affinity to Hemoglobin in sickle cell RBCs from blood isolated from patient with homozygous SS assessed as increase in Hb affinity for oxygen under hypoxic conditions incubated for 2 hrs by oxygen equilibrium curve study; type: tissue-based; conditions: Homo sapiens
Method in brief: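 SS blood, hematocrit 20%, incubated under air with compound (0.5, 1, 2 mM) at 37 °C for 1 h, then hypoxic (2.5% O2/97.5% N2) at 37 °C for 2 h. Cells are washed in PBS and hemolyzed hypotonically. Lysate in 0.1 M potassium phosphate pH 7.0 is run by Hemox analysis for P50. ΔP50 is given as percent of DMSO control. Three biological replicates, mean ± SD.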

[4] = Inhibition of sickling in sickle cell RBCs from blood isolated from patient with homozygous SS at 2 mM under hypoxic conditions incubated for 2 hrs; type: functional; conditions: Homo sapiens, Erythrocyte
Method in brief: (§2)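 SS blood, hematocrit 20%, preincubated under air with compound (0.5, 1, 2 mM) for 1 h at 37 °C, then 2 h hypoxia (2.5% O2/97.5% N2) at 37 °C. Aliquots are fixed in 2% glutaraldehyde without air exposure. Cell morphology is scored from bright-field images at 40×. Three biological replicates, mean ± SD.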

Erythrocyte = assay: Inhibition of sickling in sickle cell RBCs from blood isolated from patient with homozygous SS under hypoxic conditions incubated for 2 hrs; type: functional, tissue-based; conditions: Homo sapiens; method in brief: as §2
Homo sapiens [5] = species on record: Homo sapiens; assay: Binding affinity to Hemoglobin in normal human whole blood assessed as increase in Hb affinity for oxygen at 2 mM incubated for 24 hrs by oxygen equilibrium curve study; type: tissue-based; method in brief: as §1

Molecule COc1cc(C=O)ccc1O has an Activity (Homo sapiens [1]) of 21%.

For COC(=O)c1ccnc(COc2ccc(OC)cc2C=O)c1, the Activity (Red blood cell [2]) was “Dose-dependent effect”, the Activity (Red blood cell [3]) was “Dose-dependent effect” and the inhibition at 2000 µM [4] was over 90%. For the same molecule, the inhibition (Erythrocyte) was “Dose-dependent effect” and the Activity (Homo sapiens [5]) was “Active”.
